Measurements published in ChEMBL document CHEMBL4266056, “Discovery and Pharmacology of a Novel Somatostatin Subtype 5 (SSTR5) Antagonist: Synergy with DPP-4 Inhibition” (ACS Med Chem Lett, 2018).

Experiments:
[1] = molecular target: T1, Somatostatin receptor type 5 (Mus musculus, UniProt O08858); experiment: Displacement of (3-125I-Tyr11)-SRIF-28 from mouse SSTR5 expressed in CHO-K1 cell membranes by filtration binding assay
T1 sequence (O08858 whole entry): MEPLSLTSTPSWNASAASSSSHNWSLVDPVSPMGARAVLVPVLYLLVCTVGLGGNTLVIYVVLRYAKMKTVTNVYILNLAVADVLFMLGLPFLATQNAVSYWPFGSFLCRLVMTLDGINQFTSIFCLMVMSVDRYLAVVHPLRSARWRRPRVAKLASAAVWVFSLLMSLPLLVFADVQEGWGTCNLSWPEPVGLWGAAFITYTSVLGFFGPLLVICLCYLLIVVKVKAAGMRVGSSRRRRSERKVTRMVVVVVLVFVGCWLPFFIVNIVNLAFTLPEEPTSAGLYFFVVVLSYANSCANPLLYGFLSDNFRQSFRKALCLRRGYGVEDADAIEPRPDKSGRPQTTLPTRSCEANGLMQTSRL

[2] = molecular target: T2, Somatostatin receptor type 5 (Homo sapiens, UniProt P35346); experiment: Displacement of (3-125I-Tyr11)-SRIF-28 from human SSTR5 expressed in CHO-K1 cell membranes by filtration binding assay
T2 sequence (P35346 whole entry): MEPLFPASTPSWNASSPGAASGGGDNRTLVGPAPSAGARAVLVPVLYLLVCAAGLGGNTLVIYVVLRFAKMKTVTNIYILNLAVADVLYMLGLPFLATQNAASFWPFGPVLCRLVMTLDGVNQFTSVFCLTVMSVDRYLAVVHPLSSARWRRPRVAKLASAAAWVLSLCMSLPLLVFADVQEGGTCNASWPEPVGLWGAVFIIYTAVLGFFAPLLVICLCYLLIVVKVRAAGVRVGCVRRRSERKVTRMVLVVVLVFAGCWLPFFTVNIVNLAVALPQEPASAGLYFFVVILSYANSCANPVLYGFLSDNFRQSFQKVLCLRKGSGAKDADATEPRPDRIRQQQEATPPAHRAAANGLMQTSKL

[3] = molecular target: T2, Somatostatin receptor type 5; experiment: Antagonist activity at human SSTR5 expressed in CHO-K1 cell membranes assessed as reduction in SST-28-induced inhibition of forskolin-stimulated cAMP accumulation by LANCE assay; assay type: functional, cell-based
[4] = molecular target: Somatostatin receptor type 1 (Homo sapiens, UniProt P30872); experiment: Antagonist activity at human SSTR1 expressed in CHO-K1 cell membranes; assay type: functional, cell-based
Sequence of Somatostatin receptor type 1 (P30872 whole entry): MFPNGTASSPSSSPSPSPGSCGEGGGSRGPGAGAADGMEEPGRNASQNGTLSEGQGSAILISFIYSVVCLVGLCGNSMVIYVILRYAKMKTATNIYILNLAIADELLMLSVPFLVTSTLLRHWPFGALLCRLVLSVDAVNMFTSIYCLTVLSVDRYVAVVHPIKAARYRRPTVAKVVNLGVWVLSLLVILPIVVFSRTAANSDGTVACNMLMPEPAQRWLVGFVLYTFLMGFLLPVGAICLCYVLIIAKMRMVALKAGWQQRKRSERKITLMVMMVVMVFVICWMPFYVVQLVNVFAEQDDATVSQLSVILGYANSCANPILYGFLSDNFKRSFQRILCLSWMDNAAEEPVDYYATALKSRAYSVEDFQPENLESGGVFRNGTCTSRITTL
Method in brief: (§1)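 Counter-screen by filtration membrane binding: competitive displacement of radiolabeled SST-28 from cell membranes expressing human SSTR1, SSTR2, SSTR3 or SSTR4. The IC50 is the mean of at least duplicate experiments within a maximal threefold range.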

[5] = molecular target: T1, Somatostatin receptor type 5; experiment: Antagonist activity at mouse SSTR5 expressed in CHO-K1 cell membranes assessed as reduction in SST-28-induced inhibition of forskolin-stimulated cAMP accumulation by LANCE assay; assay type: functional, cell-based
Mus musculus [6] = experiment: Antidiabetic activity in HFD fed C57BL/6N mouse assessed as decrease in blood glucose AUC at 10 mg/kg administered as single oral dose pretreated for 60 mins followed by glucose challenge measured after 120 mins by OGTT; assay type: functional; set-up: scale not given: the % may be the effect or the level left
Method in brief: (§2)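 Male C57BL/6 mice were fed HFD (D12492) for 21 days, n=3. Compound was given orally 1 h before an oral glucose load, and blood glucose was followed over 0-120 min. Read-out is the decrease in glucose AUC versus vehicle.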

[7] = molecular target: Voltage-gated inwardly rectifying potassium channel KCNH2 (Homo sapiens, UniProt Q12809); experiment: Inhibition of MK-499 binding to human ERG
Sequence of Voltage-gated inwardly rectifying potassium channel KCNH2 (Q12809 whole entry): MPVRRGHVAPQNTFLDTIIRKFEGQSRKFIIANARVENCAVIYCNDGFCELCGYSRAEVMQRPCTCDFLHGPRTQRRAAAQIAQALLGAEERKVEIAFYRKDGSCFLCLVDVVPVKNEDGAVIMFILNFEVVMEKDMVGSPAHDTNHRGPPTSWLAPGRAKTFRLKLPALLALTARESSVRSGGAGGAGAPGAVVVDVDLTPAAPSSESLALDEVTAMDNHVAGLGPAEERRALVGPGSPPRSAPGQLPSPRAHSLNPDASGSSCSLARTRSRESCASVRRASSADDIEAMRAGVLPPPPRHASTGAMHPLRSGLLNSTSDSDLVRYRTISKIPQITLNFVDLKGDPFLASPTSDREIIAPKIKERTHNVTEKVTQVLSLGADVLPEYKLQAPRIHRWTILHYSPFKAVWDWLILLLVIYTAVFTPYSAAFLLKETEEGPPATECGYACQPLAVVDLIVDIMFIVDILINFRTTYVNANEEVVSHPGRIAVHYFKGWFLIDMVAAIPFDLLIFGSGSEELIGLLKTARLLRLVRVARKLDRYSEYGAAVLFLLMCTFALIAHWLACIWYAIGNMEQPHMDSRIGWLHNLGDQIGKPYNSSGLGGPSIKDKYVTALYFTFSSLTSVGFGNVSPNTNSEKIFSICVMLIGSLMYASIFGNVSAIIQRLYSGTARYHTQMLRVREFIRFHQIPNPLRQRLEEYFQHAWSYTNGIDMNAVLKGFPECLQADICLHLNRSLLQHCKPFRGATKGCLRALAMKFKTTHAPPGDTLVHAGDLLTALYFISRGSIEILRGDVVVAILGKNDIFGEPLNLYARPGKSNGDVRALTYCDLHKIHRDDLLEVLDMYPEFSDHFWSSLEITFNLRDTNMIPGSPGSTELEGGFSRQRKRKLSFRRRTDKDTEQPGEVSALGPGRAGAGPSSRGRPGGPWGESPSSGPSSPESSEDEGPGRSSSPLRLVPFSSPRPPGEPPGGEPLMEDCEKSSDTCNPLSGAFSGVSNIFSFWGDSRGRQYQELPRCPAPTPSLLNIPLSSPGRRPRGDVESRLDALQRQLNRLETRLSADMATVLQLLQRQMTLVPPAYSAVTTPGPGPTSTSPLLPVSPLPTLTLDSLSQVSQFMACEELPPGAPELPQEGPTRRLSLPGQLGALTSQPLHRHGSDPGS

Mus musculus [8] = experiment: Drug uptake in mouse whole blood at 30 mg/kg, po measured at […]
Mus musculus [9] = experiment: Antidiabetic activity in HFD fed C57BL/6N mouse assessed as decrease in blood glucose AUC at 30 mg/kg administered as single oral dose pretreated for 60 mins followed by glucose challenge measured after 120 mins by OGTT; assay type: functional; set-up: scale not given: the % may be the effect or the level left; method in brief: as §2
[10] = Oral bioavailability in mouse; assay type: ADME, organism-based; details: in vivo
[11] = molecular target: Somatostatin receptor type 3 (Homo sapiens, UniProt P32745); experiment: Antagonist activity at human SSTR3 expressed in CHO-K1 cell membranes; assay type: functional, cell-based; method in brief: as §1
Sequence of Somatostatin receptor type 3 (P32745 whole entry): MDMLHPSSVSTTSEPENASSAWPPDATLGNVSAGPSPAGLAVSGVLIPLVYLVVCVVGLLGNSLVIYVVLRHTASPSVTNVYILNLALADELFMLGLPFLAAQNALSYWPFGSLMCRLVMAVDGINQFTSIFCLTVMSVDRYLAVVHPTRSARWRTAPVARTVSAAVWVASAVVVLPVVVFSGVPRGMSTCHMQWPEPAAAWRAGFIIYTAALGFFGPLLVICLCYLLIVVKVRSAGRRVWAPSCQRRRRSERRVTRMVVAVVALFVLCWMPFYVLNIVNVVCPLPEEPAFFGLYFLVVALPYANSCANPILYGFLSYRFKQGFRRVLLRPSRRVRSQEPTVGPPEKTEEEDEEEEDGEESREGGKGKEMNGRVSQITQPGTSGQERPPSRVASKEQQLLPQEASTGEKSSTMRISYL

[12] = Half life in mouse; assay type: ADME, organism-based; details: in vivo

Row | Structure (SMILES) | IC50 [1] [µM] | IC50 [2] [µM] | IC50 [3] [µM] | IC50 [4] [µM] | IC50 [5] [µM] | Activity (Mus musculus [6]) [%] | IC50 [7] [µM] | concentration at […] (Mus musculus [8]) [nM] | Activity (Mus musculus [9]) [%] | bioavailability [10] [%] | IC50 [11] [µM] | half-life [12] [h]
1 | CCOc1cc(CN2CCC(Oc3nccc(Cl)n3)CC2)cc(OCC)c1-c1ccc(F)cc1 | 0.013 | 0.021 | 0.073 | – | – | – | – | – | – | – | – | –
2 | CCOc1cc(CN2CCC(NC(=O)c3cncc(C)c3)CC2)cc(OCC)c1-c1ccc(F)cc1 | 0.001 | 0.0013 | 0.0031 | < 0.3 | 0.0027 | 87 | 1.69 | – | – | – | – | –
3 | CCOc1cc(CN2CCC3(CC2)CCN(S(=O)(=O)c2cccnc2)CC3)cc(OCC)c1-c1ccc(F)cc1 | – | 0.013 | 0.026 | – | – | – | 0.21 | – | – | – | – | –
4 | CCOc1cc(CN2CCC3(CC2)NC(=O)NC3=O)cc(OCC)c1-c1ccc(F)cc1 | 0.032 | 0.083 | 0.11 | – | 0.0074 | – | 25 | 460 | 54 | – | – | –
5 | CCOc1cc(CN2CCC3(CC2)CC(Cc2ccc(F)cc2)C(=O)O3)cc(OCC)c1-c1ccc(F)cc1 (racemic) | 0.0025 | 0.0016 | 0.067 | – | – | – | – | – | – | – | – | –
6 | CCOc1cc(CN2CCC(COc3cccc4cccnc34)CC2)cc(OCC)c1-c1ccc(F)cc1 | 0.0006 | 0.0029 | 0.0678 | – | 0.0071 | – | 0.21 | – | – | – | – | –
7 | CCOc1cc(CN2CCC(C3CCN(S(=O)(=O)c4ccccc4)CC3)CC2)cc(OCC)c1-c1ccc(F)cc1 | 0.0008 | 0.0007 | 0.0086 | – | 0.028 | – | 0.22 | 92 | 60 | 13 | – | –
8 | CCOc1cc(CN2CCC(c3ncc(-c4ccc(F)cc4)[nH]3)CC2)cc(OCC)c1-c1ccc(F)cc1 | 0.0027 | 0.0076 | 0.247 | – | 0.098 | – | 0.26 | – | – | – | 0.119 | –
9 | CCOc1cc(CN2CC[C@H]3C(Nc4nc5ccc(C(=O)O)cc5o4)CC[C@H]32)cc(OCC)c1-c1ccc(F)cc1 (relative stereo) | 0.016 | 0.0025 | 0.0045 | 6 | 0.0061 | – | 15 | 760 | 56 | 48 | – | 1.7
